The text below walks through data of ChEMBL document CHEMBL1153995, “Synthesis and biological evaluation of new enantiomerically pure azole derivatives as inhibitors of Mycobacterium tuberculosis” (2009).

The structures appear in SMILES notation. In brackets after ≈: the same amount, converted by molar mass.

The experiment has as its system Mycobacterium tuberculosis. In words: Antimycobacterial activity against Mycobacterium tuberculosis H37Rv ATCC 27294 after 21 to 28 days by two fold agar dilution method. It is filed as functional. The method in brief: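 Stock kept on Löwenstein-Jensen slants. Twofold agar dilution in Middlebrook 7H11 agar with 10% OADC, compounds at 0.0312–64 µg/mL. Inoculum grown in Middlebrook 7H9 with 10% ADC, suspension at 1.5 × 10⁵ cfu/mL, final 1.5 × 10³ per well. Incubated 21–28 days. MIC read as lowest concentration completely inhibiting visible growth.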
(In general: In agar dilution the substance is mixed into plates at graded concentrations.)

As to `Clc1ccc(Cn2cc([C@@H](c3ccc(Cl)cc3)n3ccnc3)nn2)cc1`, the MIC was 32 µg/mL (≈ 83.3 µM). The molecule `Fc1ccc([C@H](c2cn(Cc3ccccc3)nn2)n2ccnc2)cc1` returned an MIC of 64 µg/mL (≈ 192 µM). Take `Fc1ccc([C@@H](c2cn(Cc3ccccc3)nn2)n2ccnc2)cc1`: the MIC was determined as 64 µg/mL (≈ 192 µM). `Brc1ccc([C@H](c2cn(-c3ccccc3)nn2)n2ccnc2)cc1`: the MIC amounted to 32 µg/mL (≈ 84.2 µM). Consider `Brc1ccc([C@@H](c2cn(Cc3ccccc3)nn2)n2ccnc2)cc1`, for which the MIC was 32 µg/mL (≈ 81.2 µM).

The molecule `Brc1ccc([C@@H](c2cn(-c3ccccc3)nn2)n2ccnc2)cc1` returned an MIC of 32 µg/mL (≈ 84.2 µM). In turn, `Brc1ccc([C@H](c2cn(Cc3ccccc3)nn2)n2ccnc2)cc1` yielded an MIC of 16 µg/mL (≈ 40.6 µM). `Clc1ccc(Cn2cc([C@H](c3ccc(Cl)cc3)n3ccnc3)nn2)cc1` came in with an MIC of 32 µg/mL (≈ 83.3 µM). The molecule `Fc1ccc([C@@H](c2cn(-c3ccccc3)nn2)n2ccnc2)cc1` came in with an MIC of 32 µg/mL (≈ 100 µM). `Fc1ccc([C@H](c2cn(-c3ccccc3)nn2)n2ccnc2)cc1`: the MIC was determined as 32 µg/mL (≈ 100 µM). For `Clc1ccccc1C(c1ccccc1)(c1ccccc1)n1ccnc1` [CLOTRIMAZOLE] the value was 20.4 µg/mL (≈ 59.2 µM).

In turn, `Clc1ccc(COC(Cn2ccnc2)c2ccc(Cl)cc2Cl)cc1` (stereo not drawn) [ECONAZOLE] had an MIC of 12.5 µg/mL (≈ 32.7 µM).

Regarding `NNC(=O)c1ccncc1` [ISONIAZID], the MIC was found to be 0.2 µg/mL (≈ 1.46 µM).

One may read the MIC as the smallest concentration in the dilution series that meets the test's criterion for growth inhibition. A higher MIC goes with weaker potency.
